Measured values collected from several papers.
Lines come from different studies, so protocols differ.
CHRNA9: Neuronal acetylcholine receptor subunit alpha-9 (CHRNA9, Homo sapiens, UniProt Q9UGM1)
emrE: emrE (Escherichia coli, UniProt P23895)
HRH1: Histamine H1 receptor (HRH1, Homo sapiens, UniProt P35367)
CA9: Carbonic anhydrase 9 (CA9, Homo sapiens, UniProt Q16790)
MAOB: Amine oxidase [flavin-containing] B (MAOB, Homo sapiens, UniProt P27338)

CCC[N+]1(C)CCN(c2ccccc2)CC1  EC50 (CHRNA9; ion current, agonist, two-electrode voltage clamp; oocytes): 60 µM
Cc1nccc2c1[nH]c1ccccc12  Kd (emrE; binding, fluorescence): 46 µM
CCCCC1CNC2CCc3ccc(OC)cc3C12 (racemic)  Ki (HRH1; ligand displacement, radioligand): 0.135 µM
CCC[N+]1(CC)CCN(c2ccc(C#N)cc2)CC1  EC50 (CHRNA9; ion current, agonist, two-electrode voltage clamp; oocytes): 1.9 µM
C[n+]1ccc(-c2cc[n+](C)cc2)cc1  Kd (emrE; binding, fluorescence): 73 µM
CC1=C(O)C(=O)C=C2C1=CC=C1[C@@]2(C)CC[C@@]2(C)[C@@H]3C[C@](C)(C(=O)O)CC[C@]3(C)CC[C@]12C  Kd (Cytochrome P450 3A5 (CYP3A5, Homo sapiens, UniProt P20815); binding, BLI; SAS): 2.07 µM
COc1cc2c(cc1OC)CN(CCc1ccc(NC(=O)c3cccc4c(=O)c5cccc(OC)c5[nH]c34)cc1)CC2  Ki (HRH1; cell-free assay): > 10 µM
CCOC(=O)c1ccc(OC(=O)CCCCCN=C(N)N)cc1  IC50 (Urokinase-type plasminogen activator (PLAU, Homo sapiens, UniProt P00749); enzyme activity, inhibitor): 0.0236 µM
Cc1c(Cl)c(=O)oc2cc(OCCCC[Se]C#N)ccc12  Ki (CA9; enzyme activity, inhibitor, stopped-flow): 0.0429 µM
CC[C@H](C)[C@H](N)C(=O)N1CCC[C@H]1C(=O)N1CCC[C@H]1C(=O)NCC(=O)N[C@H](C(=O)N1CCC[C@H]1C(=O)N[C@@H](Cc1ccc(O)cc1)C(=O)O)C(C)C  IC50 (MAOB; enzyme activity, inhibitor, fluorescence): 9410 µM
CN1CC[C@@]2(C)c3cc(OC(=O)Nc4ccccc4)ccc3N(C)[C@@H]12  IC50 (Retinaldehyde dehydrogenase 3 (ALDH1A3, Homo sapiens, UniProt P47895); enzyme activity, inhibitor): < 10 µM
N#C[Se]CCCCOc1ccc2c(-c3ccccc3)cc(=O)oc2c1  Ki (CA9; enzyme activity, inhibitor, stopped-flow): 0.211 µM
CC[C@H](C)[C@H](NC(=O)[C@H](C)NC(=O)[C@H](CCC(=O)O)NC(=O)[C@H](Cc1c[nH]cn1)NC(=O)[C@H](CC(C)C)NC(=O)[C@@H](NC(=O)[C@H](Cc1ccccc1)NC(=O)[C@H](CO)NC(=O)[C@@H](NC(=O)[C@H](CC(C)C)NC(=O)[C@H](CC(=O)O)NC(=O)[C@H](CC(C)C)NC(=O)[C@@H]1CCCN1)[C@@H](C)O)C(C)C)C(=O)O  IC50 (MAOB; enzyme activity, inhibitor, fluorescence): 1900 µM
